Experimental data from PMC4335298 (Genes & Development, 2015).

What was measured:
[1] = molecular target: hTLX (construct of the size exclusion chromatography not stated) (human) (UniProt Q9Y466); assay: SEC
[2] = Size exclusion chromatography of hTLX
[3] = system: Gal4 transcriptional activity; assay: Gal4 reporter repression assay with Gal4-fused receptor LBDs; assay type: cell-based; conditions: Gal4-fused receptor LBD, cell reporter assay, AD293 cells
How it was run: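 AD293 cells were cotransfected with Gal4-DBD fusions of the hTLX LBD (residues 182–385; H12 deletion residues 182–371) or the dTLX LBD (residues 229–472), wild type or mutant, plus a luciferase reporter. Repression fold is RLU with Gal4 alone relative to RLU with the Gal4-receptor fusion. Expression was checked by anti-Gal4 Western blot. Values are SD, n = 3, with at least two repeats, and groups were compared by two-tailed Student's t-test.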

[4] = system: SHP full-length (NP_035980); assay: Coimmunoprecipitation with SHP; assay type: binding, mouse; conditions: Co-IP, Flag/HA fusions, Western blot

## hTLX (construct of the size exclusion chromatography not stated) (from UniProt Q9Y466-1 1-385) (natural protein)
[1]
  stoichiometry N: 2

## hTLX: human TLX (NP_003260)
[2]
  Oligomeric state in solution: formed a dimer in solution

B1: COUP-TF2∆H12: human COUP-TF2 residues 76–258, helix H12 deleted (protein, UniProt P24468 76-258, looked up, fragment)
chain: HIECVVCGDKSSGKHYGQFTCEGCKSFFKRSVRRNLSYTCRANRNCPIDQHHRNQCQYCRLKKCLKVGMRREAVQRGRMPPTQPTHGQFALTNGDPLNCHSYLSGYISLLLRAEPYPTSRFGSQCMQPNNIMGIENICELAARMLFSAVEWARNIPFFPDLQITDQVALLRLTWSELFVLNAA
modifications: ligand-binding domain, H12 deleted
[3]
  Repressor activity (in words): compromised its repressor activity

B2: Atrophin-2: Atrophin-2 (NP_001036046, residues 1087–1566) (protein)
chain: AAKASSSAHEGRLSDPQLSGPGHMRPSFEPPPTTIAAVPPYIGPDTPALRTLSEYARPHVMSPTNRNHPFYMPLNPTDPLLAYHMPGLYNVDPTIRERELREREIREREIRERELRERMKPGFEVKPPELDPLHPATN
modifications: left off: Gal4 DNA-binding domain, end not stated, kept
[4]
  Interaction with SHP: able to interact
